In ChEMBL document CHEMBL1149793, “1,8-Naphthyridines VI. Synthesis and anti-inflammatory activity of 5-(alkylamino)-N,N-diethyl[1,2,4]triazolo[4,3-a][1,8]naphthyridine-6-carboxamides with a new substitution pattern on the triazole ring” (2008) one finds inhibition in vivo and Activity data, which are given here for 16 molecules.

What is called inhibition in vivo is how much of the control response was suppressed. Read a low inhibition in vivo as little suppression.

What all share (format): functional
The subject of test [1] is Rattus norvegicus. Briefly: Antiinflammatory activity against carrageenan-induced edema in Sprague-Dawley rat at 6 mg/kg, po. The procedure, abridged:
(§1)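 Rats were dosed orally by gastric intubation with a homogenized suspension in 0.5% carboxymethylcellulose (1 mL/100 g); controls received vehicle alone. After 60 min, 0.1 mL of 1% carrageenan in saline was injected into the plantar surface of the right hind paw. Paw volume was measured by water displacement at injection and 2 h later. Edema was taken as the difference, with % inhibition versus controls (mean ± SD, Student's t-test).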

Test [2] relates to Rattus norvegicus. Briefly: Antiinflammatory activity against carrageenan-induced edema in Sprague-Dawley rat at 200 mg/kg, po. In outline:
as §1

Test [3] has as its system Rattus norvegicus. Kind of test: Antiinflammatory activity against carrageenan-induced edema in Sprague-Dawley rat at 100 mg/kg, po. In outline:
as §1

The test system of test [4] is Rattus norvegicus. Briefly: Antiinflammatory activity against carrageenan-induced edema in Sprague-Dawley rat at 50 mg/kg, po. The procedure, abridged: as §1
A general note: In the carrageenan paw model, swelling and tenderness develop within hours.

For test [5], the system named is Rattus norvegicus. Kind of test: Antiinflammatory activity against carrageenan-induced edema in Sprague-Dawley rat at 25 mg/kg, po. The procedure, abridged:
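Oral gavage dosing as a homogenized suspension in 0.5% carboxymethylcellulose (1 mL/100 g); controls got vehicle; indomethacin 6 mg/kg p.o. positive control. After 60 min, 0.1 mL 1% carrageenan in saline injected into the right hind plantar surface. Paw volume read by water displacement to the lateral malleolus at injection and 2 h later; the difference is edema. % inhibition vs controls; Student's t-test.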

The subject of another test is Mus musculus. Briefly: Analgesic activity against acetic acid-induced writhing in mouse at 3.12 mg/kg.

In the test with Rattus norvegicus [1], `COc1ccc2c(c1)c(CC(=O)O)c(C)n2C(=O)c1ccc(Cl)cc1` [INDOMETHACIN] registered an inhibition in vivo at 6 mg/kg of 92%. `CCOC(=O)Cc1nnc2c(C(=O)N(CC)CC)c(NCC(C)C)c3cccnc3n12` returned an inhibition in vivo at 200 mg/kg with Rattus norvegicus [2] of 65%. Moreover, the inhibition in vivo at 100 mg/kg in the test with Rattus norvegicus [3] worked out at 35%. Besides, in the test with Rattus norvegicus [4], the inhibition in vivo at 50 mg/kg was 21%. On to `CCN(CC)C(=O)c1c(Cl)c2cccnc2n2c(C(=O)N(C(C)C)C(C)C)nnc12`, for which 200 mg/kg produced 30% inhibition in vivo in the test with Rattus norvegicus [2]. Molecule `CCN(CC)C(=O)c1c(N(CC(C)C)C(C)=O)c2cccnc2n2c(C(C)C)nnc12` returned an inhibition in vivo at 200 mg/kg in the test with Rattus norvegicus [2] of 5%. `CCN(CC)C(=O)c1c(NCC(C)C)c2cccnc2n2c(C(=O)N(CC)CC)nnc12` yielded an inhibition in vivo at 200 mg/kg with Rattus norvegicus [2] of 60%. In the test on Rattus norvegicus [3], this molecule had an inhibition in vivo at 100 mg/kg of 30%. The molecule `CCNc1c(C(=O)N(CC)CC)c2nnc(C(C)C)n2c2ncccc12` returned an inhibition in vivo at 25 mg/kg with Rattus norvegicus [5] of 61%.

As to `CCN(CC)C(=O)c1c(NCC(C)C)c2cccnc2n2c(CC(=O)Nc3nccs3)nnc12`, 200 mg/kg produced 18% inhibition in vivo in the test with Rattus norvegicus [2]. Still for that read-out and setting: the value for `CCCN(CCC)C(=O)c1nnc2c(C(=O)N(CC)CC)c(NCC(C)C)c3cccnc3n12` was 35%; that for `CCOC(=O)c1nnc2c(C(=O)N(CC)CC)c(NCC(C)C)c3cccnc3n12` was 20%. `CCNc1c(C(=O)N(CC)CC)c2nnc(CC(=O)OCC)n2c2ncccc12` had an inhibition in vivo at 200 mg/kg in the test with Rattus norvegicus [2] of 0%. The molecule `CCc1nnc2c(C(=O)N(CC)CC)c(N(CC)C(=O)c3cccnc3)c3cccnc3n12` yielded an inhibition in vivo at 200 mg/kg in the test on Rattus norvegicus [2] of 51%. In the test with Rattus norvegicus [3], this molecule displayed an inhibition in vivo at 100 mg/kg of 31%. `CCOC(=O)C(C)c1nnc2c(C(=O)N(CC)CC)c(NCC(C)C)c3cccnc3n12` (stereo not given) gave an inhibition in vivo at 200 mg/kg in the test with Rattus norvegicus [2] of 12%. With `CCN(CC)C(=O)c1c(NCC(C)C)c2cccnc2n2c(CC(=O)NCC(C)C)nnc12`, in the test on Rattus norvegicus [2], the inhibition in vivo at 200 mg/kg was 18%. Turning to `CCN(CC)C(=O)c1c(NCC(C)C)c2cccnc2n2c(C(C)C)nnc12`, the inhibition in vivo at 25 mg/kg in the test with Rattus norvegicus [5] was found to be 61%. In the test with Rattus norvegicus [2], `CCCCNc1c(C(=O)N(CC)CC)c2nnc(CC(=O)NCC(C)C)n2c2ncccc12` gave an inhibition in vivo at 200 mg/kg of 0%. On to `CCN(CC)C(=O)c1c(N2CCN(C)CC2)c2cccnc2n2c(C(C)C)nnc12`, for which the Activity in the test with Mus musculus came to 85%.
